# Published values of several laboratories.
# Compare with care: the assays were run in different laboratories.
# PFF0160c: Dihydroorotate dehydrogenase (quinone), mitochondrial (PFF0160c, Plasmodium falciparum, UniProt Q08210)
# SIGMAR1: Sigma non-opioid intracellular receptor 1 (SIGMAR1, Homo sapiens, UniProt Q99720)
# PFF0160c E182D: Dihydroorotate dehydrogenase (quinone), mitochondrial (PFF0160c, Plasmodium falciparum, UniProt Q08210, E182D)
# Nectin-4: Nectin-4 (Homo sapiens, UniProt Q96NY8)
SMILES,target,assay,measurement,result
CCCCN(C)CC#Cc1ccc2[nH]c(C)c(Cl)c(=O)c2c1,PFF0160c,"enzyme activity, inhibitor, absorbance",IC50,4550 nM
CN(C)CCC(c1ccc(Cl)cc1)c1ccccn1 (stereo not drawn),SIGMAR1,"ligand displacement, radioligand",Ki,1310 nM
O=C(CNCC1CCCCC1)Nc1cc(C(F)(F)F)ccc1Cl,PFF0160c E182D,"enzyme activity, inhibitor, absorbance",IC50,8390 nM
CCCC[C@@H]1NC(=O)[C@H](Cc2ccc(O)cc2)NC(=O)[C@@H]2CCCN2C(=O)[C@H](CC(=O)O)NC(=O)[C@H](C)NC(=O)[C@H](Cc2ccccc2)NC(=O)[C@@H]2CSCCC(=O)N3CN(CN(C3)C(=O)CCSC[C@H](NC(C)=O)C(=O)N[C@@H](CC(C)(C)C)C(=O)N[C@@H](CCC(=O)O)C(=O)N[C@@H](CCC(=O)O)C(=O)N[C@H](CCCCNC(=O)CCc3cn(CCOCCOCCOCCOCCOCCC(=O)N[C@H]4CSCCC(=O)N5CN6CN(C5)C(=O)CCSC[C@H](NC(=O)[C@@H](CC(=O)O)NC(=O)[C@H](Cc5cccc7ccccc57)NC(=O)[C@@H]5CCCN5C4=O)C(=O)N[C@@H](CCSC)C(=O)N[C@@H](CCCCNC(=N)N)C(=O)N[C@@H](CC(=O)O)C(=O)N[C@@H](Cc4c[nH]c5ccccc45)C(=O)N[C@@H](CO)C(=O)N[C@@H]([C@@H](C)O)C(=O)N4CCC[C@H]4C(=O)N4C[C@H](O)C[C@H]4C(=O)N[C@@H](Cc4c[nH]c5ccccc45)C(=O)N[C@H](C(N)=O)CSCCC6=O)nn3)C(=O)N3CCC[C@H]3C(=O)N[C@@H](Cc3ccc(O)cc3)C(=O)N2)C(=O)CCSC[C@@H](C(N)=O)NC1=O,Nectin-4,"binding, SPR",Kd,1.7 nM
O=C1C(c2ccccc2)=C(Nc2ccc([N+](=O)[O-])cc2)c2ccccc21,PFF0160c,"enzyme activity, inhibitor, absorbance",IC50,2150 nM
N[C@@H](CC(=O)O)C(=O)O,"tar (Salmonella enterica, UniProt P02941, E302Q/E491Q)",binding,Kd,1000 nM
CCCC[C@@H]1NC(=O)[C@H](Cc2ccc(O)cc2)NC(=O)[C@@H]2CCCN2C(=O)[C@H](CC(=O)O)NC(=O)[C@H](C)NC(=O)[C@H](Cc2ccccc2)NC(=O)[C@@H]2CSCCC(=O)N3CN(CN(C3)C(=O)CCSC[C@@H](C(=O)N[C@@H](C)C(N)=O)NC1=O)C(=O)CCSC[C@H](NC(C)=O)C(=O)N[C@@H](CC(C)(C)C)C(=O)N1CCC[C@H]1C(=O)N[C@@H](CCC(=O)O)C(=O)N[C@H](CCCCNC(=O)CCc1cn(CCOCCOCCOCCOCCOCCC(=O)N[C@H]3CSCCC(=O)N4CN5CN(C4)C(=O)CCSC[C@H](NC(=O)[C@@H](CCC(=O)O)NC(=O)[C@H](Cc4cccc6ccccc46)NC(=O)[C@@H]4CCCN4C3=O)C(=O)N[C@@H](CC(C)C)C(=O)N[C@@H](CCCCNC(=N)N)C(=O)N[C@@H](CC(=O)O)C(=O)N[C@@H](Cc3c[nH]c4ccccc34)C(=O)N[C@@H](CO)C(=O)N[C@@H]([C@@H](C)O)C(=O)N3CCC[C@H]3C(=O)N3C[C@H](O)C[C@H]3C(=O)N[C@@H](Cc3c[nH]c4ccccc34)C(=O)N[C@H](C(N)=O)CSCCC5=O)nn1)C(=O)N1CCC[C@H]1C(=O)N[C@@H](Cc1ccc(O)cc1)C(=O)N2,Nectin-4,"binding, SPR",Kd,4.2 nM
COc1cc2c(cc1OC)CN(CCc1ccc(NC(=O)c3cc(OC)c(OC)cc3NC(=O)c3cnc4ccccc4c3)cc1)CC2,SIGMAR1,"ligand displacement, radioligand",Ki,472 nM
CCCC[C@@H]1NC(=O)[C@H](Cc2ccc(O)cc2)NC(=O)[C@@H]2CCCN2C(=O)[C@H](CC(=O)O)NC(=O)[C@H](C)NC(=O)[C@H](Cc2ccccc2)NC(=O)[C@@H]2CSCCC(=O)N3CN(CN(C3)C(=O)CCSC[C@H](NC(C)=O)C(=O)N[C@@H](CC(C)(C)C)C(=O)N3CCC[C@H]3C(=O)N[C@@H](CCC(=O)O)C(=O)N[C@H](CCCCNC(=O)CCc3cn(CCOCCOCCOCCOCCOCCC(=O)N[C@H]4CSCCC(=O)N5CN6CN(C5)C(=O)CCSC[C@H](NC(=O)[C@@H](CC(=O)O)NC(=O)[C@H](Cc5cccc7ccccc57)NC(=O)[C@@H]5CCCN5C4=O)C(=O)N[C@@H](CCSC)C(=O)N[C@@H](CCCCNC(=N)N)C(=O)N[C@@H](CC(=O)O)C(=O)N[C@@H](Cc4c[nH]c5ccccc45)C(=O)N[C@@H](CO)C(=O)N[C@@H]([C@@H](C)O)C(=O)N4CCC[C@H]4C(=O)N4C[C@H](O)C[C@H]4C(=O)N[C@@H](Cc4c[nH]c5ccccc45)C(=O)N[C@H](C(N)=O)CSCCC6=O)nn3)C(=O)N3CCC[C@H]3C(=O)N[C@@H](Cc3ccc(O)cc3)C(=O)N2)C(=O)CCSCCNC1=O,Nectin-4,"binding, SPR",Kd,1.6 nM
C/C(=C\[N+](=O)[O-])c1ccccc1,"nerA (Agrobacterium radiobacter, UniProt O31246)","binding, absorbance",Kd,730000 nM
CCC(c1ccccc1)c1nn2c(-c3cccs3)nnc2s1 (stereo not drawn),PFF0160c,"enzyme activity, inhibitor, absorbance",IC50,158 nM
CN(C)CCOC(C)(c1ccccc1)c1ccccn1 (stereo not drawn),SIGMAR1,"ligand displacement, radioligand",Ki,> 10000 nM
Cc1cc(F)ccc1NS(=O)(=O)c1ccc(-c2ccoc2)s1,PFF0160c E182D,"enzyme activity, inhibitor, absorbance",IC50,> 10000 nM
CCCC[C@@H]1NC(=O)[C@H](Cc2ccc(O)cc2)NC(=O)[C@@H]2CCCN2C(=O)[C@H](CC(=O)O)NC(=O)[C@H](C)NC(=O)[C@H](Cc2ccccc2)NC(=O)[C@@H]2CSCCC(=O)N3CN(CN(C3)C(=O)CCSC[C@@H](C(=O)N[C@@H](C)C(N)=O)NC1=O)C(=O)CCSC[C@H](NC(=O)[C@H](C)NC(C)=O)C(=O)N[C@@H]([C@@H](C)CC)C(=O)N[C@@H](CCC(=O)O)C(=O)N[C@@H](CCC(=O)O)C(=O)N[C@H](CCCCNC(=O)CCc1cn(CCOCCOCCOCCOCCOCCC(=O)N[C@H]3CSCCC(=O)N4CN5CN(C4)C(=O)CCSC[C@H](NC(=O)[C@@H](CC(=O)O)NC(=O)[C@H](Cc4cccc6ccccc46)NC(=O)[C@@H]4CCCN4C3=O)C(=O)N[C@@H](CCSC)C(=O)N[C@@H](CCCCNC(=N)N)C(=O)N[C@@H](CC(=O)O)C(=O)N[C@@H](Cc3c[nH]c4ccccc34)C(=O)N[C@@H](CO)C(=O)N[C@@H]([C@@H](C)O)C(=O)N3CCC[C@H]3C(=O)N3C[C@H](O)C[C@H]3C(=O)N[C@@H](Cc3c[nH]c4ccccc34)C(=O)N[C@H](C(N)=O)CSCCC5=O)nn1)C(=O)N[C@@H](CCC(N)=O)C(=O)N[C@@H](Cc1ccc(O)cc1)C(=O)N2,Nectin-4,"binding, SPR",Kd,2.2 nM
Cc1cccc(CN2CCN(C(c3ccccc3)c3ccc(Cl)cc3)CC2)c1 (stereo not drawn),SIGMAR1,"ligand displacement, radioligand",Ki,1250 nM
